Assay outcomes from PubChem BioAssay.
Most compounds without a hit are left out; they make up all but 1.8% or so of the library.
TCR-CD3 inh: blocks the human TCR-CD3 interaction. AID 651800. TAMRA-labeled TCR probe fluorescence, biochemical. 360,000 tested, 0.37% active. inhibition, % at 9.4 µM; in the data active = inhibition above about 19%;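 also: recombinant mutant TCR 2C K166C tagged with TAMRA read by polarization; 0% = receptor in buffer alone and 100% = receptor with positive control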
DDE Tn6 FP inh: inhibitors of Tn6 peptide binding to human fibrin DD(E); P02675; Fibrin DD(E) TRITC-Tn6 fluorescence polarization displacement; inhibition, % at 8.3 µM; 370,000 tested, 0.21% active;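 active = inhibition above a per-campaign cutoff: mean of compounds within control limits plus 3 SD, cut at about 15% in these data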;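 also: 0% = median of all compound wells on the plate and 100% = blocking peptide control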
mABHD4 FP: inhibitors of mouse ABHD4. purified mABHD4, FP-Rh probe fluorescence polarization. inhibition, % at 8.92 µM. AID 720543. 370,000 tested, 0.54% active;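 active = inhibition exceeding the mean over every tested compound plus 3 SD, cut at about 30% in these data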;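 also: 0% = plate median of compound wells and 100% = S159A mutant with DMSO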
Target sequence (Q8VD66 whole entry, looked up): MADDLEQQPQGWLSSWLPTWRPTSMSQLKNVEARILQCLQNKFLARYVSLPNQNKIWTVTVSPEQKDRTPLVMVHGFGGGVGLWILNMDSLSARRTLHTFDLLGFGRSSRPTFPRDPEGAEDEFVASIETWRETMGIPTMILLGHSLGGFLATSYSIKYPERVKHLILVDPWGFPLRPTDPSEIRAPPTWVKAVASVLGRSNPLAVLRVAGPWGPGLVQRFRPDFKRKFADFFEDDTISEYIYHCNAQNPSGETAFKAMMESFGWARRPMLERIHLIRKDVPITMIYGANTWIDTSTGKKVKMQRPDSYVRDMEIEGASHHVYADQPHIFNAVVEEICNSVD
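Assay system: Wild-type mouse ABHD4 protein | Medium: HEPES pH 7.0 buffer, 150 mM NaCl, 0.01% Pluronic F-127 | Incubation: Enzyme–compound pre-incubation 45 min, then probe 60 min, both 25 °C | Technique: Fluorescence polarization with parallel and perpendicular emission, 525/598 nm | Evaluation: % inhibition of FP-Rh probe binding versus controls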
SIAE inh: inhibitors of human sialic acid acetylesterase SIAE; 370,000 tested, 0.69% active; AID 1053197; inhibition, % at 9.66 µM; Q9HAT2; SIAE FP-Rh probe binding, fluorescence polarization;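 active = inhibition above a cutoff: mean of compounds within the control limits plus 3 SD of those, cut at about 17% in these data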;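 also: 0% = plate median of compound wells and 100% = probe without SIAE protein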
HTRA1 inh: inhibitors of human serine peptidase HTRA1 | 340,000 tested, 0.5% active | inhibition, % at 5.96 µM | Q92743 | AID 504803 | recombinant HTRA1, FP-rhodamine activity-based probe, fluorescence polarization; in the data active = inhibition above about 36%;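 also: 0% = enzyme with DMSO and 100% = wells lacking enzyme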
DDE Tn7 FP inh: DD(E)-Tn7 binding inhibition, primary FP screen | P02675 | FP displacement of FITC-Tn7 peptide from fibrin DD(E); 0% = median of compound wells per plate | inhibition, % at 8.3 µM | 370,000 tested, 0.13% active;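 active = inhibition above the mean of compounds falling within the control limits plus 3 SD of them, cut at about 14% in these data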;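 also: 0% = plate median of compound wells and 100% = 10 µM Aha-Tn7 peptide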
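Measure: % inhibition scaled between sample-field median and high-control FP; Test system: human fibrin DD(E); Quantity: 2 µM final DD(E) protein; Doses: one dose, 8.3 µM nominal; Schedule: compound with protein 10 min, then 3 h after probe, room temperature; Detection: fluorescence polarization; Medium: Tris buffer with calcium and detergent, pH 7.8.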
mABHD4 conf: confirmation of mouse ABHD4 inhibitors; shares compounds with mABHD4 FP; purified mABHD4, FP-Rh probe fluorescence polarization; inhibition, % at 8.92 µM; 1,800 tested, 55% active;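 active = mean inhibition across replicates above the hit cutoff set in the primary screen, cut at about 30% in these data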;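 also: 0% = wild-type ABHD4 with DMSO and 100% = catalytically dead S159A mutant with DMSO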
* = called active by the depositor; . = no result shown; ! = not active in a repeat.

SMILES | TCR-CD3 inh | DDE Tn6 FP inh | mABHD4 FP | SIAE inh | HTRA1 inh | DDE Tn7 FP inh | mABHD4 conf
Cc1ccc(S(=O)(=O)Nc2cccnc2Oc2ccc(Cl)cc2)cc1 | -9 | 5 | -7 | -3 | -1 | -3 | .
COc1cc(/C=C2/C(=O)NN(c3ccc(C)c(Cl)c3)C2=O)cc([N+](=O)[O-])c1O | -3 | 3 | 63* | -2 | 30 | 5 | 56*
Cc1[nH]n(-c2ccccc2)c(=O)c1C(c1ccccc1[N+](=O)[O-])C(C#N)C#N (stereo not drawn) | 4 | -2 | 42* | 14 | 14 | -6 | 38*
Oc1ccc(/C=N/Nc2nccnc2Cl)c(O)c1 | -4 | 3 | 43* | -8 | -2 | 1 | 45*
COc1ccc(CNCC#CC2=CCCCC2)c(OC)c1 | . | -1 | 10 | -2 | . | 2 | .
Cc1ccccc1NC(=O)Cc1nc(COC(=O)c2cccc([N+](=O)[O-])c2)cs1 | 8 | 12 | 54* | 6 | -7 | -5 | 42*
CCN(CC)S(=O)(=O)c1ccc2c(c1)NC(=O)C1CCCN21 (stereo not drawn) | -9 | 1 | 31* | -8 | -7 | -2 | 44*
CC1CCN(c2ccc(C(=O)O)cc2NS(=O)(=O)c2ccc(F)cc2)CC1 | . | 6 | 28 | 6 | . | -12 | .
O=C(COCc1ccncc1)N1CCN(c2ccc(F)cc2Cl)CC1 | . | 3 | 4 | -1 | . | -2 | .
CCOc1cc(C2C(C#N)=C(N)OC3=C2C(=O)CC(C)(C)C3)cc([N+](=O)[O-])c1O (stereo not drawn) | -5 | 6 | 3 | 5 | 3 | -2 | .
CCOc1cc(-c2cn(S(=O)(=O)c3cccc4nsnc34)nc2N)cc(OCC)c1OCC | 0 | 0 | 31* | 4 | -4 | -6 | 51*
CCCCNc1c(-c2ccc(OC)c(SC3CCCCC3)c2)nc2ccc(C)cn12 | -4 | 3 | 33*! | 3 | -1 | -2 | 37*
Nc1ccc(O)cc1C(=O)OCC(=O)C12CC3CC(CC(C3)C1)C2 | -6 | -1 | 52* | 7 | 26 | -3 | 35*
O=C(NCc1ccccc1)C1Nc2ccc(OC(F)(F)F)cc2C2C=CCC12 (stereo not drawn) | -3 | 5 | 12 | 10 | 17 | 3 | .
COc1ccc(OC)c(C2Nc3c(Cl)ccc(C(=O)O)c3C3C=CCC32)c1 (stereo not drawn) | 0 | -1 | 47* | 6 | 16 | -2 | 22
CC(C)c1ccc(NC(=O)Nc2nc(C(N)C3CCCCC3)cs2)cc1 (stereo not drawn) | -9 | 0 | 31* | 2 | . | -1 | 32*
CCOc1cc(S(=O)(=O)n2cc(-c3ccc(F)cc3)c(N)n2)cc(OCC)c1OCC | 7 | -7 | 49* | -2 | -36 | -7 | 65*
COC(=O)[C@@]1(OC(C)=O)CC(OC(C)=O)[C@H](OC(C)=O)[C@H](OC(C)=O)C1Br (stereo partly drawn) | . | 6 | -7 | -2 | . | 0 | .
O=C(O)CCCN1C(=O)/C(=C/C=C/c2ccco2)SC1=S | 9 | 3 | 43* | 8 | 26 | -3 | 10
C/C(=N\NC(=O)c1ccccc1)c1cc2cc([N+](=O)[O-])ccc2oc1=O | 8 | -1 | 3 | 9 | 7 | -2 | .
O=C(CNc1ccc2ccccc2c1)N/N=C/c1ccccn1 | -2 | 0 | 39* | 15 | . | -4 | 12
COc1ccc2nc(Nc3nc(C)c(C(C)=O)s3)sc2c1 | 1 | -4 | 35* | 5 | 15 | 3 | 54*
COc1ccc(OC)c(NC(=O)C(=O)/C=C(\O)c2cc(OC)ccc2OC)c1 | 1 | 3 | 35* | 1 | 13 | 5 | 2
C[C@@H](O[Si](c1ccccc1)(c1ccccc1)C(C)(C)C)[C@@H]1NC(=O)[C@@H]2C[C@]3(Br)c4ccccc4N(S(=O)(=O)c4ccccc4)[C@@H]3N2C1=O | . | -5 | 4 | -5 | . | 3 | .
CCOC(=O)C1=C(SCC)c2cc3c(n2C1=O)CCCC3 | -3 | 0 | 36* | 0 | 35 | 2 | 75*
SMILES | TCR-CD3 inh | DDE Tn6 FP inh | mABHD4 FP | SIAE inh | HTRA1 inh | DDE Tn7 FP inh | mABHD4 conf
Cc1ccc(-c2cc(C(F)(F)F)n3nc(C(=O)Nc4ccon4)cc3n2)cc1C | 8 | 0 | -1 | -1 | 0 | 0 | .
O=C1NN(c2ccc(Cl)c(Cl)c2)C(=O)/C1=C/c1ccc(-c2ccccc2C(=O)O)o1 | -4 | -1 | 31* | 4 | 2 | 7 | 65*
COCc1cc(N2CCN(C(=O)OC(C)(C)C)C[C@H]2C)ccc1N1CCN(Cc2ccccc2)[C@@H](C)C1 | -3 | -1 | 1 | 0 | . | 0 | .
C#CCNC(=O)C[C@H]1C(=O)N(Cc2ccc(OC)cc2)C2=CCCC[C@@]21C(=O)OCC | . | 4 | 1 | -10 | . | -7 | .
O=C(O)c1cccc(N/N=C/c2cccc3ccccc23)c1 | 8 | -2 | 10 | 4 | 2 | -1 | .
C[C@@H](/C=C/C(=O)OC(C)(C)C)Sc1ccc(C(C)(C)C)cc1 | . | -2 | -1 | -5 | . | -4 | .
C/C(=N\NC(=O)CSc1nnc(-c2ccccc2)n1-c1ccc(C)cc1)c1ccc(-c2ccccc2)cc1 | . | -3 | -12 | 2 | . | 6 | .
O=C(Nc1cccc(Cl)c1)c1cc(N=Nc2ccc([N+](=O)[O-])cc2Cl)ccc1O | -8 | -5 | 33* | 22* | 16 | 4 | 70*
Cc1cc(NN=Cc2ccccn2)nc2ccccc12 | -4 | -2 | 43* | 2 | . | -5 | 27
N#Cc1cccc(S(=O)(=O)NCC(=O)NCCCc2ccccc2)c1 | 0 | 5 | 7 | 3 | -8 | 0 | .
O=C(Nc1ccc([N+](=O)[O-])cc1)C(=O)Nc1cccc(C(=O)O)c1 | -1 | 10 | 30* | -2 | 0 | 6 | 26
O=C(O)CC(C(=O)O)N1C(=O)/C(=C/C=C/c2ccco2)SC1=S (stereo not drawn) | 3 | -2 | 35* | -8 | 22 | 9 | 3
COc1ccc(-n2nc3c(=O)[nH][nH]c3cc2=O)cc1 | -6 | -8 | 32* | 0 | 16 | 1 | 42*
O=C(NC(=S)Nc1ccc(N2CCOCC2)cc1)c1ccco1 | -1 | -2 | 6 | 7 | -2 | -1 | .
CCc1ccc(Nc2n[n+](-c3ccccc3)c(-c3c(Cl)cccc3Cl)s2)cc1 | 4 | -9 | 42* | 11 | 32 | -2 | 47*
O=C(NC1CCC1)c1ccc(C#CC2CC2)c[n+]1[O-] | . | 1 | -5 | 10 | . | -1 | .
COc1ccc2c(c1)c1ccc3c(c1n2C)C(=O)C=CC3=O | 7 | -16 | 67* | -23 | 23 | 6 | 68*
CC1CCN(c2ccc(C(=O)O)cc2NS(=O)(=O)c2ccc(C(C)(C)C)cc2)CC1 | . | -1 | 42* | 6 | . | -10 | 52*
CCCCC(CC)CO (stereo not drawn) | 14 | 4 | -1 | 2 | 1 | -3 | .
